Reference: ChEMBL document CHEMBL3585281, “Antibacterial Labdane Diterpenoids from Vitex vestita” (2015)

Assays:
Type in all cases: functional
Bacillus cereus [1] = assay: Antibacterial activity against Bacillus cereus CIP 6624 after 18 hrs by agar dilution method; settings: CIP 6624, 18 h
Outline: (§1)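 Agar-dilution MIC against Gram-positive strains. Compounds in DMSO, geometric dilutions giving final 100−0.75 mg/L in Mueller Hinton agar. Strains grown 18 h at 37 °C in trypticase soy broth, diluted in sterile water, spotted by Steers inoculator (about 1000 UFC/spot). Plates incubated 18 h at 37 °C; DMSO blank; ofloxacin positive control. MIC = lowest concentration with no visible growth.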

Bacillus cereus [2] = assay: Antibacterial activity against Bacillus cereus N190 after 18 hrs by agar dilution method; settings: N190, 18 h; outline: as §1
Bacillus cereus [3] = assay: Antibacterial activity against Bacillus cereus N258 after 18 hrs by agar dilution method; settings: N258, 18 h; outline: as §1
Bacillus cereus [4] = assay: Antibacterial activity against Bacillus cereus N349 after 18 hrs by agar dilution method; settings: N349, 18 h; outline: as §1
Bacillus spizizenii = assay: Antibacterial activity against Bacillus subtilis ATCC 6633 after 18 hrs by agar dilution method; settings: ATCC 6633, 18 h; outline: as §1
Corynebacterium striatum = assay: Antibacterial activity against Corynebacterium striatum N840 after 18 hrs by agar dilution method; settings: N840, 18 h; outline: as §1
Enterococcus avium = assay: Antibacterial activity against Enterococcus avium CIP 104053 after 18 hrs by agar dilution method; settings: CIP 104053, 18 h; outline: as §1
[5] = system: Enterococcus casseliflavus; assay: Antibacterial activity against Enterococcus casseliflavus N487 after 18 hrs by agar dilution method; settings: N487, 18 h; outline: as §1
[6] = system: Enterococcus casseliflavus; assay: Antibacterial activity against Enterococcus casseliflavus CIP 103018 after 18 hrs by agar dilution method; settings: CIP 103018, 18 h; outline: as §1
Enterococcus durans = assay: Antibacterial activity against Enterococcus durans CIP 104999 after 18 hrs by agar dilution method; settings: CIP 104999, 18 h; outline: as §1
Enterococcus faecalis [7] = assay: Antibacterial activity against Enterococcus faecalis CIP 103214 after 18 hrs by agar dilution method; settings: CIP 103214, 18 h; outline: as §1
Enterococcus faecalis [8] = assay: Antibacterial activity against Enterococcus faecalis CIP 104676 after 18 hrs by agar dilution method; settings: CIP 104676, 18 h; outline: as §1
Enterococcus faecalis [9] = assay: Antibacterial activity against Enterococcus faecalis N491 after 18 hrs by agar dilution method; settings: N491, 18 h; outline: as §1
Enterococcus faecalis [10] = assay: Antibacterial activity against Enterococcus faecalis N518 after 18 hrs by agar dilution method; settings: N518, 18 h; outline: as §1
Enterococcus faecalis [11] = assay: Antibacterial activity against Enterococcus faecalis N520 after 18 hrs by agar dilution method; settings: N520, 18 h; outline: as §1
Enterococcus faecium [12] = assay: Antibacterial activity against Enterococcus faecium CIP 103014 after 18 hrs by agar dilution method; settings: CIP 103014, 18 h; outline: as §1
Enterococcus faecium [13] = assay: Antibacterial activity against Enterococcus faecium CIP 107387 after 18 hrs by agar dilution method; settings: CIP 107387, 18 h; outline: as §1
Enterococcus faecium [14] = assay: Antibacterial activity against Enterococcus faecium N490 after 18 hrs by agar dilution method; settings: N490, 18 h; outline: as §1
Enterococcus faecium [15] = assay: Antibacterial activity against Enterococcus faecium N507 after 18 hrs by agar dilution method; settings: N507, 18 h; outline: as §1
Enterococcus faecium [16] = assay: Antibacterial activity against Enterococcus faecium N733 after 18 hrs by agar dilution method; settings: N733, 18 h; outline: as §1
Enterococcus faecium [17] = assay: Antibacterial activity against Enterococcus faecium N823 after 18 hrs by agar dilution method; settings: N823, 18 h; outline: as §1
Enterococcus gallinarum [18] = assay: Antibacterial activity against Enterococcus gallinarum CIP 105985 after 18 hrs by agar dilution method; settings: CIP 105985, 18 h; outline: as §1
Enterococcus gallinarum [19] = assay: Antibacterial activity against Enterococcus gallinarum N489 after 18 hrs by agar dilution method; settings: N489, 18 h; outline: as §1
Enterococcus gallinarum [20] = assay: Antibacterial activity against Enterococcus gallinarum N492 after 18 hrs by agar dilution method; settings: N492, 18 h; outline: as §1
Enterococcus hirae = assay: Antibacterial activity against Enterococcus hirae CIP 5855 after 18 hrs by agar dilution method; settings: CIP 5855, 18 h; outline: as §1
Listeria innocua = assay: Antibacterial activity against Listeria innocua E044 after 18 hrs by agar dilution method; settings: E044, 18 h; outline: as §1
Listeria monocytogenes [21] = assay: Antibacterial activity against Listeria monocytogenes CIP 103575 after 18 hrs by agar dilution method; settings: CIP 103575, 18 h; outline: as §1
Listeria monocytogenes [22] = assay: Antibacterial activity against Listeria monocytogenes N783 after 18 hrs by agar dilution method; settings: N783, 18 h; outline: as §1
Listeria monocytogenes [23] = assay: Antibacterial activity against Listeria monocytogenes N836 after 18 hrs by agar dilution method; settings: N836, 18 h; outline: as §1
Listeria monocytogenes [24] = assay: Antibacterial activity against Listeria monocytogenes N851 after 18 hrs by agar dilution method; settings: N851, 18 h; outline: as §1
Staphylococcus aureus [25] = assay: Antibacterial activity against Staphylococcus aureus ATCC 25923 after 18 hrs by agar dilution method; settings: ATCC 25923, 18 h; outline: as §1
Staphylococcus aureus [26] = assay: Antibacterial activity against Staphylococcus aureus ATCC 9144 oxford after 18 hrs by agar dilution method; outline: as §1
Staphylococcus aureus [27] = assay: Antibacterial activity against Staphylococcus aureus CIP 483 after 18 hrs by agar dilution method; settings: CIP 483, 18 h; outline: as §1
Staphylococcus aureus [28] = assay: Antibacterial activity against Staphylococcus aureus CIP 53154 after 18 hrs by agar dilution method; settings: CIP 53154, 18 h; outline: as §1
Staphylococcus aureus [29] = assay: Antibacterial activity against Staphylococcus aureus CIP 53156 after 18 hrs by agar dilution method; settings: CIP 53156, 18 h; outline: as §1
Staphylococcus aureus [30] = assay: Antibacterial activity against Staphylococcus aureus CIP 5710 after 18 hrs by agar dilution method; settings: CIP 5710, 18 h; outline: as §1
Staphylococcus aureus [31] = assay: Antibacterial activity against Staphylococcus aureus CIP 7625 after 18 hrs by agar dilution method; settings: CIP 7625, 18 h; outline: as §1
Staphylococcus aureus [32] = assay: Antibacterial activity against Staphylococcus aureus CRBIP 2121 after 18 hrs by agar dilution method; settings: CRBIP 2121, 18 h; outline: as §1
[33] = system: Staphylococcus epidermidis; assay: Antibacterial activity against Staphylococcus epidermidis CIP 53124 after 18 hrs by agar dilution method; settings: CIP 53124, 18 h; outline: as §1
[34] = system: Staphylococcus haemolyticus; assay: Antibacterial activity against Staphylococcus haemolyticus CIP 8156 after 18 hrs by agar dilution method; settings: CIP 8156, 18 h; outline: as §1
[35] = system: Staphylococcus intermedius; assay: Antibacterial activity against Staphylococcus intermedius N987 after 18 hrs by agar dilution method; settings: N987, 18 h; outline: as §1
[36] = system: Staphylococcus lugdunensis; assay: Antibacterial activity against Staphylococcus lugdunensis ATCC 43809 after 18 hrs by agar dilution method; settings: ATCC 43809, 18 h; outline: as §1
[37] = system: Staphylococcus saprophyticus; assay: Antibacterial activity against Staphylococcus saprophyticus CIP 76125 after 18 hrs by agar dilution method; settings: CIP 76125, 18 h; outline: as §1
[38] = system: Staphylococcus saprophyticus; assay: Antibacterial activity against Staphylococcus saprophyticus E260 after 18 hrs by agar dilution method; settings: E260, 18 h; outline: as §1
Mammaliicoccus sciuri = assay: Antibacterial activity against Staphylococcus sciuri N993 after 18 hrs by agar dilution method; settings: N993, 18 h; outline: as §1
Streptococcus agalactiae = assay: Antibacterial activity against Streptococcus agalactiae CIP 103227 after 18 hrs by agar dilution method; settings: ATCC 13813, 18 h; outline: as §1

Measured: MIC

CN[C@H](CC(C)C)C(=O)N[C@H]1C(=O)N[C@@H](CC(N)=O)C(=O)N[C@H]2C(=O)N[C@H]3C(=O)N[C@H](C(=O)N[C@H](C(=O)O)c4cc(O)cc(O)c4-c4cc3ccc4O)[C@H](O)c3ccc(c(Cl)c3)Oc3cc2cc(c3O[C@@H]2O[C@H](CO)[C@@H](O)[C@H](O)[C@H]2O[C@H]2C[C@](C)(N)[C@H](O)[C@H](C)O2)Oc2ccc(cc2Cl)[C@H]1O [VANCOMYCIN]
22 µM: Enterococcus faecium [14]
0.2 µM: Staphylococcus aureus [26]
> 86 µM: Enterococcus faecalis [9] | Enterococcus faecium [13] | Enterococcus faecium [16] | Enterococcus faecium [17]
5 µM: Enterococcus faecalis [8] | Enterococcus gallinarum [18] | Enterococcus gallinarum [19] | Enterococcus gallinarum [20]
1.3 µM: Enterococcus faecalis [7]
2.7 µM: [5] | [6] | Staphylococcus aureus [31] | Staphylococcus aureus [32]
0.6 µM: Bacillus cereus [4] | Enterococcus faecalis [10] | Enterococcus faecalis [11] | Enterococcus faecium [15] | Staphylococcus aureus [25] | Staphylococcus aureus [27] | Staphylococcus aureus [28] | Staphylococcus aureus [30] | [33] | [34] | [35] | [36] | [37] | [38] | Mammaliicoccus sciuri
0.1 µM: Bacillus spizizenii
0.3 µM: all other assays above
